Experimental data: ChEMBL document CHEMBL1142490, “2-Phenyl-imidazo[1,2-a]pyridine compounds containing hydrophilic groups as potent and selective ligands for peripheral benzodiazepine receptors: synthesis, binding affinity and electrophysiological studies” (J Med Chem, 2008)
“And” between values parts separate entries of the source, which are not always exact repeats. Identical values can stand only once. The source made the active and inactive calls. No cut-off for these calls is given here.

Experiments:
[1] = Displacement of [3H]flunitrazepam from central benzodiazepine receptor in Sprague-Dawley rat cerebral cortex membrane by liquid scintillation counting; format: tissue-based
Method in brief: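 Rat cortical membranes in 50 mM Tris-HCl, pH 7.4, 0.4–0.5 mg protein. Incubated with [3H]flunitrazepam (0.5 nM final) for 60 min at 0 °C. Filtration, then scintillation counting. Nonspecific binding defined with 5 µM diazepam. Ki from three experiments in duplicate.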

Translocator protein = Translocator protein (Rattus norvegicus, UniProt P16257); experiment: Displacement of [3H]PK11195 from peripheral benzodiazepine receptor in Sprague-Dawley rat cerebral cortex membrane by liquid scintillation counting; format: tissue-based
Chain of Translocator protein (P16257 whole entry, looked up): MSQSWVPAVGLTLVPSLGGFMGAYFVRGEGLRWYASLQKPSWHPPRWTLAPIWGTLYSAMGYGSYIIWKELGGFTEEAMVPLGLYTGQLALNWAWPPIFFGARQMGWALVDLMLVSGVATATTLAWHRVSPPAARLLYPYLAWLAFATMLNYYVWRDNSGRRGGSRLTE
Method in brief: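 Rat cerebral cortex membranes are washed in PBS, pH 7.4. Incubation with [3H]-ligand (1 nM final), 0.15–0.20 mg protein, 90 min. Filtration on PEI-presoaked GF/B filters, then scintillation counting. Nonspecific binding defined with 10 µM unlabelled ligand. Ki from three experiments in duplicate.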

[2] = target: T1, GABA-A receptor; alpha-1/beta-2/gamma-2 (Homo sapiens) (UniProt P14867+P47870+P18507); experiment: Agonist activity at human recombinant GABAA alpha-1-beta-2-gamma-2L receptor expressed in Xenopus oocytes assessed as change in GABA-induced chloride current amplitude at 1 uM by voltage clamp technique; format: functional, cell-based; conditions: Oocyte
Method in brief: (§1)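 Xenopus oocytes (stage V–VI, defolliculated) are nuclear-injected with human α1, β2 and γ2L cDNAs (1:1:1) and recorded about 24 h later. Two-electrode voltage clamp at -70 mV, MBS perfusion, room temperature. […] Reported as percent change from control; 5–10 oocytes per concentration.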

[3] = target: T1, GABA-A receptor; alpha-1/beta-2/gamma-2 (Homo sapiens); experiment: Agonist activity at human recombinant GABAA alpha-1-beta-2-gamma-2L receptor expressed in Xenopus oocytes assessed as change in GABA-induced chloride current amplitude at 10 uM by voltage clamp technique; format: functional, cell-based; conditions: Oocyte; method in brief: as §1
Rattus norvegicus [4] = species on record: Rattus norvegicus; experiment: Selectivity ratio of Ki for central benzodiazepine receptor to Ki for peripheral benzodiazepine receptor in Sprague-Dawley rat cerebral cortex membrane; format: tissue-based
Rattus norvegicus [5] = species on record: Rattus norvegicus; experiment: Agonist activity at GABAA alpha-1-beta-2-gamma-2L receptor in Sprague-Dawley rat hippocampal CA1 pyramidal neurons assessed as increase in miniature inhibitory postsynaptic current amplitude at 30 uM after 30 mins by whole-cell patch clamp technique; format: functional, tissue-based; conditions: Hippocampus
Method in brief: (§2)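 Coronal hippocampal slices (300 µm) from male Sprague-Dawley rats anesthetized with ketamine (250 mg/kg i.p.) are recovered in ACSF, 40 min at 34 °C, then 30 min at room temperature. Whole-cell recordings of mIPSCs from CA1 pyramidal neurons at -65 mV, CsCl-based internal with QX-314. Compound bath-perfused at 30 µM for 30 min. Readout is mIPSC amplitude or decay time versus the pre-drug control.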

Rattus norvegicus [6] = species on record: Rattus norvegicus; experiment: Agonist activity at GABAA alpha-1-beta-2-gamma-2L receptor in Sprague-Dawley rat hippocampal CA1 pyramidal neurons assessed as increase in miniature inhibitory postsynaptic current decay time at 30 uM after 30 mins by whole-cell patch clamp technique; format: functional, tissue-based; conditions: Hippocampus; method in brief: as §2
Rattus norvegicus [7] = species on record: Rattus norvegicus; experiment: Agonist activity at GABAA alpha-1-beta-2-gamma-2L receptor in Sprague-Dawley rat hippocampal CA1 pyramidal neurons assessed as inhibition of miniature inhibitory postsynaptic current amplitude at 30 uM after 30 mins in presence of 1 uM finasteride by whole-cell patch clamp technique; format: functional, tissue-based; conditions: Hippocampus
Method in brief: (§3)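 Rat hippocampal slices, whole-cell mIPSC recording from CA1 pyramidal neurons at -65 mV. Compound (30 µM) co-applied with finasteride (1 µM) for 30 min. Change in mIPSC amplitude or decay averaged over a 3 min period and given as mean percent change, n = 6.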

Rattus norvegicus [8] = species on record: Rattus norvegicus; experiment: Agonist activity at GABAA alpha-1-beta-2-gamma-2L receptor in Sprague-Dawley rat hippocampal CA1 pyramidal neurons assessed as inhibition of miniature inhibitory postsynaptic current decay time at 30 uM after 30 mins in presence of 1 uM finasteride by whole-cell patch clamp technique; format: functional, tissue-based; conditions: Hippocampus; method in brief: as §3
[9] = target: T1, GABA-A receptor; alpha-1/beta-2/gamma-2 (Homo sapiens); experiment: Agonist activity at human recombinant GABAA alpha-1-beta-2-gamma-2L receptor expressed in Xenopus oocytes assessed as inhibition of GABA-induced chloride current amplitude at 10 uM in presence of 10 uM flumazenil by voltage clamp technique; format: functional, cell-based; conditions: Oocyte
Method in brief: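 Two-electrode voltage clamp (-70 mV) of oocytes expressing human α1β2γ2L GABAA receptors. Percent change of GABA response by compound at 10 µM measured with and without flumazenil at 10 µM. Mean of four oocytes ± SEM.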

CCCCN(C)C(=O)Cc1c(-c2ccc(OC)cc2)nc2c(Cl)cc(Cl)cn12
Ki [1]: > 10 nM | Ki (Translocator protein): 0.73 nM | Activity [2]: 24.8% | Activity [3]: -16.5%

COc1ccc(-c2nc3c(Cl)cc(Cl)cn3c2CC(=O)N(C)c2ccccc2)cc1
Ki [1]: 1000 nM | Ki (Translocator protein): 0.23 nM | Activity [2]: -8.1% | Activity [3]: -8%

CCCCN(C)C(=O)Cc1c(-c2ccc(Cl)c([N+](=O)[O-])c2)nc2c(Cl)cccn12
Ki [1]: > 10 nM | Ki (Translocator protein): 1.16 nM | Activity [2]: 12.1% | Activity [3]: -20%

CCCN(CCC)C(=O)Cc1c(-c2ccc(N)cc2)nc2c(Cl)cc(Cl)cn12 [listing 1 of 3 here]
Ki [1]: 1020 nM | Ki (Translocator protein): 2.76 nM

CCCN(CCC)C(=O)Cc1c(-c2ccc(OC(=O)CCC(=O)OC)cc2)nc2c(Cl)cc(Cl)cn12
Ki [1]: > 10 nM | Ki (Translocator protein): 1.69 nM | Activity [2]: 16.6% | Activity [3]: 37.5%

CCCN(CCC)C(=O)Cc1c(-c2ccc(Cl)cc2)nc2c(NC(=O)CC(=O)O)cccn12
Ki [1]: > 10 nM | Ki (Translocator protein): 193 nM | Activity [2]: 9.6% | Activity [3]: 19.8%

CCCCN(C)C(=O)Cc1c(-c2ccc(Cl)c(N)c2)nc2c(Cl)cccn12
Ki [1]: 194 nM | Ki (Translocator protein): 1.04 nM | Ratio Ki (Rattus norvegicus [4]): 187 | Activity [2]: 9.5% | Activity [3]: 10.7%

CCCN(CCC)C(=O)Cc1c(-c2ccc(Cl)c(N)c2)nc2c(Cl)cc(Cl)cn12 [listing 1 of 3 here]
Ki [1]: > 10 nM | Ki (Translocator protein): 0.33 nM

CCCN(CCC)C(=O)Cc1c(-c2ccc(Cl)c(NC(=O)CCC(=O)O)c2)nc2c(Cl)cc(Cl)cn12
Ki [1]: > 10 nM | Ki (Translocator protein): 14.4 nM | Activity [2]: 11.5% | Activity [3]: 10%

CCCCN(C)C(=O)Cc1c(-c2ccc(Cl)c([N+](=O)[O-])c2)nc2c(Cl)cc(Cl)cn12
Ki (Translocator protein): 0.3 nM | Activity [2]: -10.2% | Activity [3]: -9.6%

CCC(C)N(C)C(=O)c1cc2ccccc2c(-c2ccccc2Cl)n1 (configuration not stated) [PK-11195]
Ki [1]: > 10 nM | Activity [2]: 4.9% | Activity [3]: 9.4%

CCCN(CCC)C(=O)Cc1c(-c2ccc(Cl)c(N)c2)nc2c(Cl)cc(Cl)cn12 [listing 2 of 3 here]
Activity [2]: -6.2% and -2.9%

CCCN(CCC)C(=O)Cc1c(-c2nccs2)nc2c(Cl)cc(Cl)cn12
Ki [1]: > 10 nM | Ki (Translocator protein): 2.07 nM | Activity [2]: 6.3% | Activity [3]: 60.6%

CCCN(CCC)C(=O)Cc1c(-c2ccc(Cl)cc2)nc2c(NC(=O)CCCC(=O)O)cccn12
Ki [1]: > 10 nM | Ki (Translocator protein): 118 nM | Activity [2]: 7.3% | Activity [3]: -1.9%

CCCN(CCC)C(=O)Cc1c(-c2ccc(Cl)cc2)nc2c(NC(=O)CN)cccn12
Ki [1]: > 10 nM | Ki (Translocator protein): 14.2 nM

CCCN(CCC)C(=O)Cc1c(-c2ccc(Cl)cc2)nc2c(NC(=O)CCC(=O)O)cccn12
Ki [1]: > 10 nM | Ki (Translocator protein): 285 nM | Activity [2]: 1.3% | Activity [3]: 12.3%

CCCN(CCC)C(=O)Cc1c(-c2ccc(Cl)cc2)nc2c(NC(=O)CCC(=O)OCC)cccn12
Ki [1]: > 10 nM | Ki (Translocator protein): 0.86 nM

CCCN(CCC)C(=O)Cc1c(-c2ccc(OC(=O)CN)cc2)nc2c(Cl)cc(Cl)cn12
Ki [1]: > 10 nM | Ki (Translocator protein): 1.52 nM | Activity [2]: 26.6% | Activity [3]: 71%

CN(C(=O)Cc1c(-c2ccc(O)cc2)nc2c(Cl)cc(Cl)cn12)c1ccccc1
Ki [1]: 5130 nM | Ki (Translocator protein): 0.32 nM | Ratio Ki (Rattus norvegicus [4]): > 1000 | Activity [2]: -5.9% | Activity [3]: 6.7%

CCCCN(C)C(=O)Cc1c(-c2ccc(O)cc2)nc2c(Cl)cc(Cl)cn12
Ki [1]: 2930 nM | Ki (Translocator protein): 0.87 nM | Activity [2]: 7.9% | Activity [3]: -23.6%

CCCN(CCC)C(=O)Cc1c(-c2ccc(Cl)c(N)c2)nc2c(Cl)cc(Cl)cn12 [listing 3 of 3 here]
Ki (Translocator protein): 0.45 nM

CCCN(CCC)C(=O)Cc1c(-c2ccc(Cl)c([N+](=O)[O-])c2)nc2c(Cl)cc(Cl)cn12
Ki [1]: > 10 nM | Ki (Translocator protein): 0.24 nM | Activity [2]: 14.9% | Activity [3]: 9.6% | Activity (Rattus norvegicus [5]): Active | Activity (Rattus norvegicus [6]): Active | Activity (Rattus norvegicus [7]): inactive | Activity (Rattus norvegicus [8]): inactive

CCCN(CCC)C(=O)Cc1c(-c2ccc(O)cc2)nc2c(Cl)cc(Cl)cn12
Ki [1]: > 10 nM | Ki (Translocator protein): 1.31 nM | Ratio Ki (Rattus norvegicus [4]): > 1000 | Activity [2]: -3.9% | Activity [3]: 23.8%

CCCN(CCC)C(=O)Cc1c(-c2ccc(OC)cc2)nc2c(Cl)cc(Cl)cn12
Ki [1]: > 10 nM | Ki (Translocator protein): 0.31 nM | Activity [2]: 8.8% | Activity [3]: 55.9% | Activity [9]: inactive

CCCN(CCC)C(=O)Cc1c(-c2ccc(N)cc2)nc2c(Cl)cc(Cl)cn12 [listing 2 of 3 here]
Activity [2]: 8.1% and 29.9%

CCCN(CCC)C(=O)Cc1c(-c2ccc([N+](=O)[O-])cc2)nc2c(Cl)cc(Cl)cn12
Ki [1]: > 10 nM | Ki (Translocator protein): 0.15 nM | Activity [2]: -4.2% | Activity [3]: -16.6%

CCCN(CCC)C(=O)Cc1c(-c2ccc(N)cc2)nc2c(Cl)cc(Cl)cn12 [listing 3 of 3 here]
Ki [1]: 246 nM | Ki (Translocator protein): 2.22 nM

CCCCN(C)C(=O)Cc1c(-c2ccc(Cl)c(N)c2)nc2c(Cl)cc(Cl)cn12
Ki [1]: 535 nM | Ki (Translocator protein): 0.78 nM | Ratio Ki (Rattus norvegicus [4]): 686

CN(C(=O)Cc1c(-c2nccs2)nc2c(Cl)cc(Cl)cn12)c1ccccc1
Ki [1]: > 10 nM | Ki (Translocator protein): 1.44 nM | Activity [2]: -1.2% | Activity [3]: 19.4%
